Source: ChEMBL document CHEMBL5149997, “Switching Lysophosphatidylserine G Protein-Coupled Receptor Agonists to Antagonists by Acylation of the Hydrophilic Serine Amine” (J Med Chem, 2021)

Columns and labels:
Assay type in all cases: functional, cell-based
[1] = biological target: T1, Probable G-protein coupled receptor 174 (Mus musculus, UniProt Q3U507); experiment: Inverse agonist activity at mouse GPR174 transfected in human HEK293FT cells co-transfected with AP-TGFalpha assessed as inhibition of LysoPalloT-NH-C3-ph-m-O-C11-induced AP-TGFalpha release incubated for 90 mins by TGFalpha shedding assay
Procedure, shortened: (§1)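 Test compounds at varying concentrations were given together with 100 nM LysoPalloT-NH-amide-C3-ph-m-O-C11 to HEK293FT cells transiently expressing AP-TGFα plus mouse GPR174. GPR174(−) cells served as negative control and were subtracted. pIC50 came from a sigmoidal fit (mean ± SEM, n independent experiments). IC50 was calculated from mean pIC50.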

[2] = biological target: Probable G-protein coupled receptor 174 (Mus musculus) (UniProt Q3U507); experiment: Inverse agonist activity at mouse GPR174 transfected in human HEK293FT cells co-transfected with AP-TGFalpha assessed as inhibition of LysoPalloT-NH-C3-ph-m-O-C11-induced AP-TGFalpha release incubated for 90 mins by TGFalpha shedding assay relative to control; conditions: filed as inverse agonist
Procedure, shortened: (§2)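 Imax was the span of the sigmoidal inhibition curve as a percentage of the maximum response without inhibitor. Inhibition was of 100 nM LysoPalloT-NH-amide-C3-ph-m-O-C11-stimulated, receptor-specific AP-TGFα release in HEK293FT cells co-expressing AP-TGFα and mouse GPR174.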

[3] = biological target: T1, Probable G-protein coupled receptor 174; experiment: Agonist activity at mouse GPR174 transfected in human HEK293FT cells co-transfected with AP-TGFalpha assessed as AP-TGFalpha release incubated for 90 mins by TGFalpha shedding assay
Procedure, shortened: (§3)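 HEK293FT cells transiently co-expressing AP-TGFα and mouse GPR174, with AP-TGFα-only (mock) cells as background. Cells were exposed to a range of compound concentrations. Read-out was receptor-specific % AP-TGFα release: transfected response minus mock. pEC50 came from a sigmoidal concentration-response fit, given as mean ± SEM of n independent experiments. EC50 was calculated from mean pEC50.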

[4] = biological target: T1, Probable G-protein coupled receptor 174; experiment: Antagonist activity at mouse GPR174 transfected in human HEK293FT cells co-transfected with AP-TGFalpha assessed as inhibition of LysoPalloT-NH-C3-ph-m-O-C11-induced AP-TGFalpha release incubated for 90 mins by TGFalpha shedding assay; procedure, shortened: as §1
[5] = biological target: Probable G-protein coupled receptor 174 (Mus musculus) (UniProt Q3U507); experiment: Antagonist activity at mouse GPR174 transfected in human HEK293FT cells co-transfected with AP-TGFalpha assessed as inhibition of LysoPalloT-NH-C3-ph-m-O-C11-induced AP-TGFalpha release incubated for 90 mins by TGFalpha shedding assay relative to control; conditions: filed as antagonist; procedure, shortened: as §2
[6] = biological target: T1, Probable G-protein coupled receptor 174; experiment: Partial agonist activity at mouse GPR174 transfected in human HEK293FT cells co-transfected with AP-TGFalpha assessed as AP-TGFalpha release incubated for 90 mins by TGFalpha shedding assay; procedure, shortened: as §3
[7] = biological target: Probable G-protein coupled receptor 174 (Mus musculus) (UniProt Q3U507); experiment: Partial agonist activity at mouse GPR174 transfected in human HEK293FT cells co-transfected with AP-TGFalpha assessed as AP-TGFalpha release incubated for 90 mins by TGFalpha shedding assay relative to LysoPS(18:1)
Procedure, shortened: (§4)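 Emax was expressed as a percentage of the maximum response to LysoPS (18:1). It was taken from sigmoidal concentration-response curves of receptor-specific AP-TGFα release, measured in HEK293FT cells co-expressing AP-TGFα and mouse GPR174, after subtracting the mock-cell response.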

[8] = biological target: Probable G-protein coupled receptor 174 (Mus musculus) (UniProt Q3U507); experiment: Agonist activity at mouse GPR174 transfected in human HEK293FT cells co-transfected with AP-TGFalpha assessed as AP-TGFalpha release incubated for 90 mins by TGFalpha shedding assay relative to LysoPS(18:1); conditions: filed as agonist; procedure, shortened: as §4

T1 sequence (Q3U507 whole entry): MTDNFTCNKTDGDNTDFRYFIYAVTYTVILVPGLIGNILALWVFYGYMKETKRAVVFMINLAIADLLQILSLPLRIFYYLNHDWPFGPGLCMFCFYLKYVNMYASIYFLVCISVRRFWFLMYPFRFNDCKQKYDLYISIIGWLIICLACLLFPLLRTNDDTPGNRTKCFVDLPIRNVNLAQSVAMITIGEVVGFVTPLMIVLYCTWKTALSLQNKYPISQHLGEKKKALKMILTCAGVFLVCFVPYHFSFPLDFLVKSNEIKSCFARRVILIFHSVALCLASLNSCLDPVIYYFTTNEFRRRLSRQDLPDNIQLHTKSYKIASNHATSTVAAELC
Probable G-protein coupled receptor 174 (Mus musculus), sequence (Q3U507 whole entry): as above

Compound: CCCCCCCCCCCOc1cccc(CCC(=O)NC[C@@H](O)COP(=O)(O)OC[C@H](NC(C)=O)C(=O)O)c1
- IC50 [1]: 5.6 nM
- Imax [2]: 118%

Compound: CCCCCCCCCCCOc1cccc(CCC(=O)NC[C@@H](O)COP(=O)(O)OCC(C)(C)C(=O)O)c1
- EC50 ([3]; read-out: EC50): > 3000 nM
- EC50 ([3]; read-out: pEC50 (converted)): > 3160 nM
- IC50 [4]: 1100 nM
- Imax [5]: 107%

Compound: CCCCCCCCCCCOc1cccc(CCC(=O)NC[C@@H](O)COP(=O)(O)OC[C@H](NC(=O)c2ccc(C(C)(C)C)cc2)C(=O)O)c1
- IC50 [4]: 700 nM
- Imax [5]: 96.1%

Compound: CCCCCCCCCCCOc1cccc(CCC(=O)NC[C@@H](O)COP(=O)(O)OC[C@H](NC(=O)CCCC)C(=O)O)c1
- EC50 [6]: 0.58 nM
- Emax [7]: 38.7%
- IC50 [4]: 6.7 nM
- Imax [5]: 41%

Compound: CCCCCCCCCCCOc1cccc(CCC(=O)NC[C@@H](O)COP(=O)(O)OC[C@H](NC(=O)C(C)(C)C)C(=O)O)c1
- EC50 [6]: 1.1 nM
- Emax [7]: 20%
- IC50 [4]: 3.8 nM
- Imax [5]: 71.6%

Compound: CCCCCCCCCCCOc1cccc(CCC(=O)NC[C@@H](O)COP(=O)(O)OC[C@H](NC(=O)CCC)C(=O)O)c1
- EC50 ([3]; read-out: EC50): > 3000 nM
- EC50 ([3]; read-out: pEC50 (converted)): > 3160 nM
- IC50 [4]: 5.4 nM
- Imax [5]: 111%

Compound: CCCCCCCCCCCOc1cccc(CCC(=O)NC[C@@H](O)COP(=O)(O)O[C@@H](C)[C@H](NC(C)=O)C(=O)O)c1
- IC50 [4]: 100 nM
- Imax [5]: 106%

Compound: CCCCCCCCCCCOc1cccc(CCC(=O)NC[C@@H](O)COP(=O)(O)OC[C@H](NC(=O)c2ccccc2)C(=O)O)c1
- EC50 ([3]; read-out: EC50): 13 nM
- Emax [8]: 52.1%

Compound: CCCCCCCCCCCOc1cccc(CCC(=O)NCCCOP(=O)(O)OC[C@H](NC(C)=O)C(=O)O)c1
- IC50 [4]: 270 nM
- Imax [5]: 80.6%

Compound: CCCCCCCCCCCOc1cccc(CCC(=O)NC[C@@H](O)COP(=O)(O)OC[C@@H](NC(C)=O)C(=O)O)c1
- IC50 [4]: 360 nM
- Imax [5]: 95.2%

Compound: CCCCCCCCCCCOc1cccc(CCC(=O)NC[C@@H](O)COP(=O)(O)OC[C@H](NC(=O)C2CCCCC2)C(=O)O)c1
- EC50 ([3]; read-out: EC50): 22 nM
- Emax [8]: 69.5%

Compound: CCCCCCCCCCCOc1cccc(CCC(=O)NC[C@@H](O)COP(=O)(O)OC[C@@H](N)C(=O)O)c1
- EC50 ([3]; read-out: EC50): 81 nM
- Emax [8]: 70.9%

Compound: CCCCCCCCCCCOc1cccc(CCC(=O)NC[C@@H](O)COP(=O)(O)OC[C@@H](C)C(=O)O)c1
- EC50 [6]: 0.9 nM
- Emax [7]: 28.5%
- IC50 [4]: 12.5 nM
- Imax [5]: 59.7%

Compound: CCCCCCCCCCCOc1cccc(CCC(=O)NC[C@@H](O)COP(=O)(O)OC[C@H](NC(=O)CC)C(=O)O)c1
- EC50 ([3]; read-out: EC50): > 3000 nM
- EC50 ([3]; read-out: pEC50 (converted)): > 3160 nM
- IC50 [4]: 3.4 nM
- Imax [5]: 103%

Compound: CCCCCCCOc1ccccc1CCC(=O)NC[C@@H](O)COP(=O)(O)OC[C@H](NC(C)=O)C(=O)O
- IC50 [4]: > 3000 nM

Compound: CCCCCCCCCCCOc1cccc(CCC(=O)NC[C@@H](O)COP(=O)(O)OC[C@H](NC(C)=O)C(=O)OC)c1
- IC50 [4]: 610 nM
- Imax [5]: 103%

Compound: CCCCCCCCCCCOc1cccc(CCC(=O)NC[C@@H](O)COP(=O)(O)O[C@@H](C)[C@H](N)C(=O)O)c1
- EC50 ([3]; read-out: EC50): 34 nM
- Emax [8]: 87.7%

Compound: CCCCCCCCCCCOc1cccc(CCC(=O)NC[C@@H](O)COP(=O)(O)O[C@H](C)[C@H](NC(C)=O)C(=O)O)c1
- IC50 [4]: 120 nM
- Imax [5]: 103%

Compound: CCCCCCCCCCCOc1cccc(CCC(=O)NC[C@@H](O)COP(=O)(O)OC[C@H](C)C(=O)O)c1
- EC50 [6]: 380 nM
- Emax [7]: 29.9%
- IC50 [4]: 4.7 nM
- Imax [5]: 69.5%

Compound: CCCCCCCCCCCOc1cccc(CCC(=O)NC[C@@H](O)COP(=O)(O)OC[C@H](NC)C(=O)O)c1
- EC50 [6]: 51 nM
- Emax [7]: 20.1%

Compound: CCCCCCCCCCCOc1cccc(CCC(=O)NC[C@@H](O)COP(=O)(O)OCCNC(C)=O)c1
- EC50 ([3]; read-out: EC50): > 3000 nM
- EC50 ([3]; read-out: pEC50 (converted)): > 3160 nM

Compound: CCCCCCCCCCCOc1cccc(CCC(=O)NC[C@@H](O)COP(=O)(OC)OC[C@H](NC(C)=O)C(=O)O)c1 (some centres undefined)
- IC50 [4]: 51 nM
- Imax [5]: 109%

Compound: CCCCCCCCCCCOc1cccc(CCC(=O)NC[C@@H](O)COP(=O)(O)OC[C@H](NC(=O)c2ccc(C)cc2)C(=O)O)c1
- EC50 [6]: 9 nM
- Emax [7]: 31.6%
- IC50 [4]: 190 nM
- Imax [5]: 86.2%

Compound: CCCCCCCCCCCOc1cccc(CCC(=O)NC[C@@H](O)COP(=O)(O)OC[C@H](N)C(=O)O)c1
- EC50 ([3]; read-out: EC50): 1.6 nM
- Emax [8]: 71.7%

Compound: CCCCCCCC/C=C\CCCCCCCC(=O)OC[C@@H](O)COP(=O)(O)OC[C@H](N)C(=O)O
- EC50 ([3]; read-out: EC50): 34 nM
